Active and inactive are the calls of the source. The rule behind the calls is not given here.
What follows are compounds tested on HT-29 (assay: Cytotoxicity against human HT-29 cells at <=200 uM after 24 hrs by MTT assay).
Assay type: functional, cell-based
How it was run: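 HT29 colon cancer cells seeded at 1 × 10⁵ cells/well in RPMI 1640, adhered overnight at 37 °C, then exposed to various compound concentrations (up to 200 μM) for 24 h at 37 °C. MTT ([…] in RPMI 1640) added for 1 h at 37 °C; cells lysed, crystals dissolved in isopropanol, absorbance read at 570 nm.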

Row | Structure (SMILES) | Activity
1 | CC(C)[C@H](NC(=O)c1ccc2ccccc2c1)C(=O)N[C@@H](C)C(=O)N[C@@H](CC(=O)O)CN(C)C1CCCCC1 | Not toxic
2 | CC(C)[C@H](NC(=O)c1ccc2ccccc2c1)C(=O)N[C@@H](C)C(=O)N[C@H](CNCc1ccc2c(c1)OCO2)CC(=O)O | Not toxic
3 | CC(C)[C@H](NC(=O)c1ccc2ccccc2c1)C(=O)N[C@@H](C)C(=O)N[C@H](CNCc1ccc(C(N)=O)cc1)CC(=O)O | Not toxic
4 | CC(C)[C@H](NC(=O)c1ccc2ccccc2c1)C(=O)N[C@@H](C)C(=O)N[C@@H](CC(=O)O)CN(C)Cc1ccccc1 | Not toxic
5 | CC(C)[C@H](NC(=O)c1ccc2ccccc2c1)C(=O)N[C@@H](C)C(=O)N[C@H](CNC1CCCCC1)CC(=O)O | Not toxic
6 | CC(C)[C@H](NC(=O)c1ccc2ccccc2c1)C(=O)N[C@@H](C)C(=O)N[C@H](CNCc1ccccc1F)CC(=O)O | Not toxic
7 | CC(C)[C@H](NC(=O)c1ccc2ccccc2c1)C(=O)N[C@@H](C)C(=O)N[C@H](CNCc1ccc(O)cc1)CC(=O)O | Not toxic
8 | CC(C)[C@H](NC(=O)c1ccc2ccccc2c1)C(=O)N[C@@H](C)C(=O)N[C@H](CNCc1ccccc1O)CC(=O)O | Not toxic
9 | CC(C)[C@H](NC(=O)c1ccc2ccccc2c1)C(=O)N[C@@H](C)C(=O)N[C@H](CCCc1ccccc1)CC(=O)O | Not toxic
10 | CC(C)[C@H](NC(=O)c1ccc2ccccc2c1)C(=O)N[C@@H](C)C(=O)N[C@H](CNCc1ccccc1)CC(=O)O | Not toxic
11 | COc1ccccc1CNC[C@H](CC(=O)O)NC(=O)[C@H](C)NC(=O)[C@@H](NC(=O)c1ccc2ccccc2c1)C(C)C | Not toxic

The compounds below were run against T1, Caspase-3 (Homo sapiens) (UniProt P42574) (assay: Inhibition of caspase 3).
T1 sequence (whole entry): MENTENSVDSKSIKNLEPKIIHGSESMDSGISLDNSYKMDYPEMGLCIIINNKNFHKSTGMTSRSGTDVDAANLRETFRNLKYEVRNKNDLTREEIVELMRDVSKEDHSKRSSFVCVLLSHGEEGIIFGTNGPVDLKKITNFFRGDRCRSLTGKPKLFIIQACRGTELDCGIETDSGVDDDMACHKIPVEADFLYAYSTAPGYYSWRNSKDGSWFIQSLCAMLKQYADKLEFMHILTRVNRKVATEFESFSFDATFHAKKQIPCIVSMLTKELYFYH

Row | Activity | Structure (SMILES)
12 | inactive | CC(C)[C@H](NC(=O)c1ccc2ccccc2c1)C(=O)N[C@@H](C)C(=O)N[C@H](CNCc1ccccc1O)CC(=O)O

— ChEMBL document CHEMBL1157618, “Noncovalent tripeptidyl benzyl- and cyclohexyl-amine inhibitors of the cysteine protease caspase-1” (J Med Chem, 2010)
